≈ marks a conversion by molar mass, not a printed value. Calls of active or inactive are those of the source. No cut-off for these calls is given here.
Columns and labels:
[1] = test system: Mycobacterium tuberculosis; assay: Antibacterial activity against Mycobacterium tuberculosis mc2 6230 with Eis C-14T mutation assessed as inhibition of bacterial growth incubated upto 3 weeks hrs by resazurin dye based double-dilution method; type: functional
Outline: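 Double-dilution broth MIC. Media: M. smegmatis, Mueller-Hinton; M. abscessus, 7H9 + 0.05% Tween80 + 0.4% glycerol; mc²6230, 7H9 + 0.05% tyloxapol, 0.5% glycerol, 10% OADC, 0.2% casamino acids, 24 µg/mL pantothenate; other mycobacteria, 7H9 + 0.05% Tween80, 0.4% glycerol, 10% ADC. Inoculum from agar set to 0.5 McFarland, then diluted 1:100.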

[2] = test system: Mycobacterium tuberculosis; assay: Potentiation of kanamycin-induced antibacterial activity against Mycobacterium tuberculosis H37Rv mc2 6230 with Eis C-14T mutation assessed as kanamycin MIC incubated for 1 week by resazurin staining based microdilution method; type: functional; details: time 1 weeks
Outline: (§1)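 Microdilution in 7H9 + 10% OADC, 0.5% glycerol, 0.05% tyloxapol, 0.2% casamino acids, 24 µg/mL pantothenate. […] Culture at 0.5 McFarland diluted 1:100 and added. Incubated one week at 37 °C, then 5 µL of 2.5 mg/mL resazurin added, read after two days. Duplicate.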

[3] = test system: Mycobacterium tuberculosis; assay: Potentiation of kanamycin-induced antibacterial activity against Mycobacterium tuberculosis mc2 6230-K204 with Eis C-14T mutation assessed as kanamycin MIC incubated for 1 week by resazurin staining based microdilution method; type: functional; details: time 1 weeks; outline: as §1
[4] = test system: Mycobacterium tuberculosis; assay: Antibacterial activity against Mycobacterium tuberculosis H37Rv mc2 6230 with Eis C-14T mutation assessed as inhibition of bacterial growth at 100 uM incubated for 1 week by resazurin staining based microdilution method; type: functional, organism-based; details: time 1.0 weeks
[5] = test system: Mycobacterium tuberculosis; assay: Antibacterial activity against Mycobacterium tuberculosis mc2 6230-K204 with Eis C-14T mutation inhibition of bacterial growth at 100 uM incubated for 1 week by resazurin staining based microdilution method; type: functional, organism-based; details: time 1.0 weeks

| Structure (SMILES) | MIC [1] | MIC [2] | MIC [3] | inhibition [4] | inhibition [5] |
| --- | --- | --- | --- | --- | --- |
| CCc1ccc(C(=O)CCCN2CCC(O)(c3ccc(Cl)cc3)CC2)cc1 | 15.6 µM (≈ 6.02 µg/mL) |  |  |  |  |
| Cc1ccc(C(=O)CCCN2CCC(O)(c3ccc(Cl)cc3)CC2)cc1 | 31.3 µM (≈ 11.6 µg/mL) |  |  |  |  |
| CC(C)(C)c1ccc(C(=O)CCCN2CCC(O)(c3ccc(Br)cc3)CC2)cc1 | 4 µM (≈ 1.83 µg/mL) |  |  |  |  |
| O=C(CCCN1CCCCC1)c1ccc(F)cc1 [PRIMAPERONE] |  | <=1.25 ug ml-1 | >10 µg/mL |  |  |
| O=C(CCCN1CCC(O)CC1)c1ccc(F)cc1 |  | <=1.25 ug ml-1 | >10 µg/mL |  |  |
| N=C(N)NCCCC(=O)c1ccc(F)cc1 | >64 µM | <=1.25 ug ml-1 | >10 µg/mL |  |  |
| CC(C)(C)c1ccc(C(=O)CCCN2CCC(O)(c3ccc(Cl)cc3)CC2)cc1 | 2 µM (≈ 0.828 µg/mL) |  |  |  |  |
| O=C(CCCN1CCC(O)(c2ccccc2)CC1)c1ccc(F)cc1 | >64 µM | <=1.25 ug ml-1 | >10 µg/mL |  |  |
| CC(C)c1ccc(C(=O)CCCN2CCC(O)(c3ccc(Cl)cc3)CC2)cc1 | 7.8 µM (≈ 3.12 µg/mL) |  |  |  |  |
| O=C(CCCN1CCC(c2ccc(Cl)cc2)CC1)c1ccc(F)cc1 | 64 µM (≈ 23 µg/mL) |  |  | Active | Active |
| O=C(CCCN1CC=C(c2ccc(Cl)cc2)CC1)c1ccc(F)cc1 | 32 µM (≈ 11.5 µg/mL) |  |  | Active | Active |

Reference: ChEMBL document CHEMBL5107950, “Structure-based design of haloperidol analogues as inhibitors of acetyltransferase Eis from Mycobacterium tuberculosis to overcome kanamycin resistance” (RSC Med Chem, 2021)
